According to article PMC4834983 (Journal of medicinal chemistry, 2015):

Legend:
MDA-MB-231 cells = assay: CyQuant cell proliferation assay; format: cell-based, human; settings: for effect on MDA-MB-231 cell growth: 5 μM
Method in brief: (§1)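 CyQuant DNA-dye proliferation assay on cultured cells after 72 h exposure to test compound. Viability expressed relative to DMSO-treated control cells.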

SF295 cells = assay: CyQuant cell proliferation assay; format: cell-based; settings: Homo sapiens, SF-295, 72 h, read-out: IC50 cell proliferation SF295
Method in brief: as §1

U373MG cells = assay: CyQuant cell proliferation assay; format: cell-based; settings: Homo sapiens, U373 MG, 72 h, read-out: IC50 cell proliferation U373MG
Method in brief: as §1

MCF-7 cells = assay: CyQuant cell proliferation assay; format: cell-based; settings: Homo sapiens, MCF7, 72 h, read-out: IC50 cell proliferation MCF-7
Method in brief: as §1

pYStat3 = assay: Immunoblotting of pStat3 in treated U251MG cells; format: cell-based, human; settings: for effect on pStat3 in treated tumor cells: 5 μM, glioma cells, immunoblotting
Method in brief: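 Whole-cell lysates from U251MG cells given test compound at 5 μM for 0–24 h, or at 0–5 μM for 2 h. Immunoblotted for pY705Stat3 and total Stat3, with GAPDH as loading reference.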

Stat3 = Stat3 DNA-binding activity/EMSA of nuclear extracts from treated glioma cells; format: cell-based, human; settings: for effect on Stat3 DNA-binding activity in treated tumor cells: 5 μM, glioma cells, EMSA; for IC50: Homo sapiens, U-251, read-out: IC50 Stat3 DNA-binding activity in treated cells
Stat3:Stat3 = Stat3:Stat3 (Mus musculus, UniProt P42227); assay: Cell-free EMSA, nuclear extracts pre-incubated with compound, hSIE probe; format: biochemical; settings: for Stat3:Stat3/DNA-binding activity (complexation), cell-free EMSA: 5 μM, 30 min pre-incubation, NIH3T3/v-Src nuclear extracts
Sequence of Stat3:Stat3 (P42227 2-770 limits assumed): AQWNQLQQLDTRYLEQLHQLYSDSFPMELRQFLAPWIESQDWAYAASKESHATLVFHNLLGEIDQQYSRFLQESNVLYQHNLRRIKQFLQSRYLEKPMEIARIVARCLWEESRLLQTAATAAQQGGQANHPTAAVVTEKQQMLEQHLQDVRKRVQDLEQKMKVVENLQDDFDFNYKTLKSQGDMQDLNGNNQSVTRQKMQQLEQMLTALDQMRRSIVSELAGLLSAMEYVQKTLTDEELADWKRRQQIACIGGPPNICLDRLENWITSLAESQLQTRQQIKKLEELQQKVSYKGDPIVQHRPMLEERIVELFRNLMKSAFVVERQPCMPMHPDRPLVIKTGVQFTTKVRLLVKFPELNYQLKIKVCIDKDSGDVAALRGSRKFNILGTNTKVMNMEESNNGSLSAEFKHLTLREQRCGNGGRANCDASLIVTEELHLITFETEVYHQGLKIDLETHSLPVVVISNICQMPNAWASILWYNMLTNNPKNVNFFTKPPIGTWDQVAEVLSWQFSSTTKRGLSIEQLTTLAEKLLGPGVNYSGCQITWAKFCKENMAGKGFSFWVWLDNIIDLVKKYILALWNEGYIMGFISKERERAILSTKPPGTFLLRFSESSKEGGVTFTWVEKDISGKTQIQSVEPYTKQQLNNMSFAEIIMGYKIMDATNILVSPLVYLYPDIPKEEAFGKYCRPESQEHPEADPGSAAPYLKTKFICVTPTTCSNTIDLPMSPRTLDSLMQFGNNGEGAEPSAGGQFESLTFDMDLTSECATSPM
Stat1:Stat1 = molecular target: T1, Stat1:Stat1 (Mus musculus, UniProt P42225); assay: Cell-free EMSA, EGF-stimulated NIH3T3/hEGFR nuclear extracts; format: biochemical; settings: 5 μM, 30 min pre-incubation
T1 sequence (P42225 2-749 limits assumed): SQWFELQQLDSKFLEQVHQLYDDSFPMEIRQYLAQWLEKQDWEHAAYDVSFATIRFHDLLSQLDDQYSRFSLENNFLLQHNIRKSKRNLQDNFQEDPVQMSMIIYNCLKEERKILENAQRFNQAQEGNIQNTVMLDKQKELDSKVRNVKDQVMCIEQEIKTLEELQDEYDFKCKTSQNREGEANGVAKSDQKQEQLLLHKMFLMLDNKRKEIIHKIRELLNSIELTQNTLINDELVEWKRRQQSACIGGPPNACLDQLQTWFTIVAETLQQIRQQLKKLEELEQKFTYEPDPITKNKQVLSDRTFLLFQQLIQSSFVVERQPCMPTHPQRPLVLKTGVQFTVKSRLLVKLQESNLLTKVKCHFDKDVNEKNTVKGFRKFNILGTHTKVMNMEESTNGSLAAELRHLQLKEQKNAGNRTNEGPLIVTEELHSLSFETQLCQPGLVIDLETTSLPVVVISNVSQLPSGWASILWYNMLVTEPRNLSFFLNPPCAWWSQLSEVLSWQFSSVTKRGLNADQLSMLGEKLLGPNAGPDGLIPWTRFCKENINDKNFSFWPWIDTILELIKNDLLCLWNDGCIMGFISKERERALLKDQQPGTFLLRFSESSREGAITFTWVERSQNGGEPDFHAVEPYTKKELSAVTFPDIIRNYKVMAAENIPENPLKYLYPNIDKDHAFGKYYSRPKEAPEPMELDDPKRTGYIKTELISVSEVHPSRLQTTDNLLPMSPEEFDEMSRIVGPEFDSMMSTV
Method in brief: (§2)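 Nuclear extracts from EGF-stimulated NIH3T3/hEGFR fibroblasts, containing active Stat1, Stat3 and Stat5, preincubated with 5 μM test compound for 30 min at room temperature. Then incubated 30 min with 32P-labelled probe before EMSA: hSIE (Stat1/Stat3 binding) or MGFe (bovine β-casein element; Stat1/Stat5 binding). STAT:DNA bands quantified as percent of control.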

Stat5:Stat5 = assay: Cell-free EMSA, EGF-stimulated NIH3T3/hEGFR nuclear extracts, MGFe probe; format: biochemical, mouse; settings: 5 μM, 30 min pre-incubation
Method in brief: as §2

U251MG cells = assay: CyQuant cell proliferation assay; format: cell-based, human; settings: for activity against U251MG cell growth: 5 μM; for IC50: Homo sapiens, U-251, 72 h, read-out: IC50 cell proliferation U251MG
Method in brief: as §1

Compound	effect on pStat3 in treated tumor cells (pYStat3)	effect on Stat3 DNA-binding activity in treated tumor cells (Stat3)	Stat3:Stat3/DNA-binding activity (complexation), cell-free EMSA (Stat3:Stat3)	activity against U251MG cell growth (U251MG cells)	also measured
C=C(C)C(=O)O[C@H]1C[C@@H](C)[C@]2(O)CC[C@](C)(/C=C3/OC(=O)C(COC(C)=O)=C31)O2 [Compound 7]	strongly inhibited	strongly inhibited	diminished	–	IC50 (MDA-MB-231 cells; Homo sapiens, MDA-MB-231, 72 h, read-out: IC50 cell proliferation MDA-MB-231): 5.2 to 9.1 µM; IC50 (SF295 cells): 7.4 to 18.3 µM; IC50 (U373MG cells): 6.6 to 8.2 µM; IC50 (MCF-7 cells): 4.8 to 9.6 µM; effect on Stat1:Stat1 activity, cell-free EMSA (Stat1:Stat1): weak effects; effect on Stat5:Stat5 activity, cell-free EMSA (Stat5:Stat5): weak effects
C/C=C(\C)C(=O)O[C@H]1C[C@@H](C)[C@]2(O)CC[C@](C)(/C=C3/OC(=O)C(CO)=C31)O2 [Compound 8]	little impact	–	only weakly inhibited	–	–
C[C@@H]1C[C@H](O)C2=C(CO)C(=O)O/C2=C/[C@@]2(C)CC[C@]1(O)O2 [Compound 14]	little impact	–	only weakly inhibited	–	–
C=C(C)C(=O)O[C@H]1C[C@@H](C)[C@]2(O)CC[C@](C)(/C=C3/OC(=O)C(CO)=C31)O2 [Compound 18]	little impact	–	only weakly inhibited	–	–
C/C=C(/C)C(=O)O[C@H]1C[C@@H](C)[C@]2(O)CC[C@](C)(/C=C3/OC(=O)C(CO)=C31)O2 [Compound 19]	little impact	–	only weakly inhibited	–	–
C/C(=C\CO)C(=O)O[C@H]1C[C@@H](C)[C@]2(O)CC[C@](C)(/C=C3/OC(=O)C(CO)=C31)O2 [Compound 21]	little impact	–	only weakly inhibited	–	–
C=C(C)C(=O)O[C@H]1C[C@@H](C)[C@]2(OC)CC[C@](C)(/C=C3/OC(=O)C(CO)=C31)O2 [Compound 28]	little impact	–	only weakly inhibited	–	–
CCC(C)C(=O)OCC1=C2/C(=C\[C@@]3(C)CC[C@](O)(O3)[C@H](C)C[C@@H]2O)OC1=O (stereo partly drawn) [Compound 29]	little effect	–	moderate inhibitory effects	weakly-active or inactive	–
C[C@@H]1C[C@H](O)C2=C(COC(=O)/C=C/c3ccccc3)C(=O)O/C2=C/[C@@]2(C)CC[C@]1(O)O2 [Compound 30]	suppressed	suppressed	diminished	retained or improved the inhibitory potency	IC50 (U251MG cells): 1 to 1.2 µM; IC50 (Stat3): 0.5 to 2.5 µM
CC(C)=CCC/C(C)=C/C(=O)OCC1=C2/C(=C\[C@@]3(C)CC[C@](O)(O3)[C@H](C)C[C@@H]2O)OC1=O [Compound 31]	suppressed	suppressed	diminished	retained or improved the inhibitory potency	IC50 (U251MG cells): 1 to 1.2 µM; IC50 (Stat3): 0.5 to 2.5 µM; effect on Stat1:Stat1 activity, cell-free EMSA (Stat1:Stat1): moderate effect
CC(C)=CC(=O)OCC1=C2/C(=C\[C@@]3(C)CC[C@](O)(O3)[C@H](C)C[C@@H]2O)OC1=O [Compound 32]	moderate effect	–	diminished	weakly-active or inactive	–
CC(C)=CCCC(C)CC(=O)OCC1=C2/C(=C\[C@@]3(C)CC[C@](O)(O3)[C@H](C)C[C@@H]2O)OC1=O (stereo partly drawn) [Compound 33]	suppressed	suppressed	diminished	retained or improved the inhibitory potency	IC50 (U251MG cells): 1 to 1.2 µM; IC50 (Stat3): 0.5 to 2.5 µM
C[C@@H]1C[C@H](O)C2=C(COC(=O)/C=C/c3ccc(F)cc3)C(=O)O/C2=C/[C@@]2(C)CC[C@]1(O)O2 [Compound 34]	–	–	diminished	retained or improved the inhibitory potency	effect on MDA-MB-231 cell growth (MDA-MB-231 cells): strongly inhibited
C[C@@H]1C[C@H](O)C2=C(COC(=O)/C=C/c3ccc(C(F)(F)F)cc3)C(=O)O/C2=C/[C@@]2(C)CC[C@]1(O)O2 [Compound 35]	–	–	diminished	retained or improved the inhibitory potency	–
C[C@@H]1C[C@H](O)C2=C(COC(=O)CCc3ccccc3)C(=O)O/C2=C/[C@@]2(C)CC[C@]1(O)O2 [Compound 36]	suppressed	suppressed	diminished	retained or improved the inhibitory potency	IC50 (U251MG cells): 1 to 1.2 µM; IC50 (Stat3): 0.5 to 2.5 µM
CCCC(CCC)C(=O)OCC1=C2/C(=C\[C@@]3(C)CC[C@](O)(O3)[C@H](C)C[C@@H]2O)OC1=O [Compound 37]	–	–	diminished	retained or improved the inhibitory potency	effect on MDA-MB-231 cell growth (MDA-MB-231 cells): strongly inhibited
C/C=C(\C)C(=O)OCC1=C2/C(=C\[C@@]3(C)CC[C@](OC)(O3)[C@H](C)C[C@@H]2OC(=O)/C(C)=C/C)OC1=O [Compound 39]	suppressed	suppressed	diminished	retained or improved the inhibitory potency	effect on MDA-MB-231 cell growth (MDA-MB-231 cells): strongly inhibited; IC50 (Stat3): 0.5 to 2.5 µM
C/C=C(\C)C(=O)O[C@H]1C[C@@H](C)[C@]2(OC)CC[C@](C)(/C=C3/OC(=O)C(COC(=O)/C=C/c4ccccc4)=C31)O2 [Compound 40]	–	–	moderate inhibitory effects	retained or improved the inhibitory potency	effect on MDA-MB-231 cell growth (MDA-MB-231 cells): strongly inhibited
CCN1C(=O)C=CC1=O [NEM, N-ethylmaleimide, reference compound]	–	–	–	–	Stat3:Stat3/DNA complexation, dose-dependent (Stat3:Stat3; Fig. S3B): inhibits
C=C1C(=O)O[C@H]2[C@H]1CC/C(C)=C/CC[C@@]1(C)O[C@@H]21 [parthenolide, reference compound]	–	–	–	–	cell growth activity, control compounds (U251MG cells; panel of cell lines, Fig. S5E(i)): poorly-active or non-specific in activity; Stat3 activity in tumor cells, control compounds (pYStat3; Fig. S5E(ii)): did not inhibit
